In ChEMBL document CHEMBL4334423, “Synthesis, molecular docking, and biological evaluation of novel 2-pyrazoline derivatives as multifunctional agents for the treatment of Alzheimer's disease” (Medchemcomm, 2019):
Calls of active or inactive are those of the source. The rule behind the calls is not given here.

Tests used:
Cholinesterase [1] = biological target: T1, Cholinesterase (Equus caballus, UniProt P81908); test: Inhibition of equine serum BChE using butyrylthiocholine iodide as substrate by Ellman's method
T1 sequence (P81908 whole entry): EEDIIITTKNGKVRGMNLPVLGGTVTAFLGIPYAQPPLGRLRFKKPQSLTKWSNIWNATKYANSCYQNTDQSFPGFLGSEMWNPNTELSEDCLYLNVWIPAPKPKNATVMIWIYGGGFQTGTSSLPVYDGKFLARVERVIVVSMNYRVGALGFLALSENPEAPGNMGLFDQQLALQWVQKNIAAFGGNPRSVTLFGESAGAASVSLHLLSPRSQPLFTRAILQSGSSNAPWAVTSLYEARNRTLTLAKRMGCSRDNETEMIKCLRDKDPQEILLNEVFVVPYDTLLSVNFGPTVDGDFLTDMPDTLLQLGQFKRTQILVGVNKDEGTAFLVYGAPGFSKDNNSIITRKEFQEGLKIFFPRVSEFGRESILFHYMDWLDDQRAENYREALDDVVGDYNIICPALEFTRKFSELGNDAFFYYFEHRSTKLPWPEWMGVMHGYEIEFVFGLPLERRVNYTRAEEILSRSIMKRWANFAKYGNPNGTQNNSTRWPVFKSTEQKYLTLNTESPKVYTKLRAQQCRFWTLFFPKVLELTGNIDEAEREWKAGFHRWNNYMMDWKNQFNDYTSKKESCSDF

Acetylcholinesterase [2] = biological target: T2, Acetylcholinesterase (Homo sapiens, UniProt P22303); test: Inhibition of human recombinant AChE expressed in HEK293 cells using acetylthiocholine iodide as substrate by Ellman's method
T2 sequence (P22303 whole entry): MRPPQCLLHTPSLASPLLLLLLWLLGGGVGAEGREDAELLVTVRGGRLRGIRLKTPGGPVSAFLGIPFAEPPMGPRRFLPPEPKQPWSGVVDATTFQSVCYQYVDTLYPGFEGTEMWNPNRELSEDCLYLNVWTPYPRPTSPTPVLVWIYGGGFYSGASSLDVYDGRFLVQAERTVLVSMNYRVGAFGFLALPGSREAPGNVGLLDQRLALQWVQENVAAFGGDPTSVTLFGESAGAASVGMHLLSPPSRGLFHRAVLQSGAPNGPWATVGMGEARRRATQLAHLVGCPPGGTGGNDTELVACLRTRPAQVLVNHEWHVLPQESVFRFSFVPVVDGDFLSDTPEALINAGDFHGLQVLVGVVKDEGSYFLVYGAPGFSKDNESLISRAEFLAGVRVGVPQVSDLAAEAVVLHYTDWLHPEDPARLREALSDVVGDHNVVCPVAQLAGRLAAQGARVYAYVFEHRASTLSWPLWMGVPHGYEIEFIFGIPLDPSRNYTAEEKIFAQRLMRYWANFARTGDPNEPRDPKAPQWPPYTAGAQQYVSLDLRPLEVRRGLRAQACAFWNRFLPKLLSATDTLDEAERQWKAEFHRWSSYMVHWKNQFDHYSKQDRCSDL

[3] = Selectivity index, ratio of IC50 for human recombinant AChE expressed in HEK293 cells to IC50 for equine serum BChE; assay type: cell-based
Method in brief: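 Both enzymes were run by the same Ellman method: substrate 0.2–0.5 mM, DTNB 0.125 mM, 100 mM MOPS pH 8.0, 25 °C, read at 412 nm. IC50 came from dose–response curves, and selectivity = IC50(AChE)/IC50(BChE).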

[4] = biological target: Amyloid-beta precursor protein (Homo sapiens) (UniProt P05067); test: Inhibition of human amyloid beta (1 to 42) self-induced aggregation assessed as Amyloid beta (1 to 42) aggregation at 100 uM incubated for 48 hrs by thioflavin T-based fluorescence assay (reference value: 100%); parameters: scale not given: the % may be the effect or the level left
Amyloid-beta precursor protein (Homo sapiens), sequence (P05067 whole entry): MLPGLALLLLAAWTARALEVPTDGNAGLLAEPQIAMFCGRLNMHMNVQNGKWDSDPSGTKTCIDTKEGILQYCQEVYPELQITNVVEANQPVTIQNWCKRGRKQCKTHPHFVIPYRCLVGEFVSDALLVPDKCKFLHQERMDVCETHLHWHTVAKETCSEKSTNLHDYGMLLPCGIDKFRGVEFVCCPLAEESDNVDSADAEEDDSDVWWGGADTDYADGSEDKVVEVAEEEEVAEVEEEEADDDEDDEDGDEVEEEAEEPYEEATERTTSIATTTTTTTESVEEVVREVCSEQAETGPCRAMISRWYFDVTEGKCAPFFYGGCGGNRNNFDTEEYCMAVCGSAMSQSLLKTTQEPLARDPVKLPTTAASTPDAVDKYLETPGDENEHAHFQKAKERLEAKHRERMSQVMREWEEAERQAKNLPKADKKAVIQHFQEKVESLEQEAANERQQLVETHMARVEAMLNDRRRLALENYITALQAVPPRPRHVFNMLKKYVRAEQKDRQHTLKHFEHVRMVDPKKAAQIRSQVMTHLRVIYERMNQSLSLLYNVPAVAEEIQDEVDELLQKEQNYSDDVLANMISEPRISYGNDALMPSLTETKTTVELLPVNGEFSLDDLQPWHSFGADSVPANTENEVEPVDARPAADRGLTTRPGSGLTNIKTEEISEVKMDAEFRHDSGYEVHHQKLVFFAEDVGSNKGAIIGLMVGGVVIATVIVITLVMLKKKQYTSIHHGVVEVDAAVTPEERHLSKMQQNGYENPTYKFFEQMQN

[5] = Cytotoxicity against mouse L929 cells assessed as cell viability at 10 uM incubated for 24 hrs by MTT assay (reference value: 100%); assay type: cell-based; conditions: read-out: Activity
Method in brief: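 L929 cells (ATCC CCL-1) seeded at 5000 per well, exposed to 10 μM compound for 24 h. MTT reagent was added, formazan dissolved in DMSO, and absorbance read at 570 and 690 nm. Viability is expressed relative to a non-treated control taken as 100%.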

SH-SY5Y [6] = test: cells; assay type: functional; conditions: Homo sapiens
SH-SY5Y [7] = test: cells; assay type: functional; conditions: Homo sapiens; remark: listed apart in the source
[8] = biological target: Amyloid-beta precursor protein (Homo sapiens) (UniProt P05067); test: Inhibition of human amyloid beta (1 to 42) self-induced aggregation assessed as Amyloid beta (1 to 42) aggregation at 10 uM incubated for 48 hrs by thioflavin T-based fluorescence assay (reference value: 100%); parameters: scale not given: the % may be the effect or the level left
Cholinesterase [9] = biological target: T1, Cholinesterase; test: Partial non-competitive inhibition of equine serum BChE using butyrylthiocholine iodide as substrate by Dixon and slope replot analysis
Method in brief: (§1)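 Ellman assay. Enzyme added last to a mix of thiocholine substrate (0.2–0.5 mM) and 0.125 mM DTNB in 100 mM MOPS pH 8.0 at 25 °C. Absorbance was followed at 412 nm. For kinetics, Dixon plots (1/v versus I) were built at inhibitor 0.5, 1, 10 and 100 μM and fitted with slope replots to get Ki. IC50 came from dose–response curves.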

[10] = biological target: Cholinesterase (Equus caballus) (UniProt P81908); test: Partial non-competitive inhibition of equine serum BChE assessed as decrease in Vmax with unchanged Km using butyrylthiocholine iodide as substrate by Dixon and slope replot analysis; method in brief: as §1
Cholinesterase (Equus caballus), sequence (P81908 whole entry): as the sequence (P81908 whole entry) above

Acetylcholinesterase [11] = biological target: T2, Acetylcholinesterase; test: Competitive inhibition of human recombinant AChE expressed in HEK293 cells using acetylthiocholine iodide as substrate by Dixon and slope replot analysis; method in brief: as §1

SMILES	IC50 (Cholinesterase [1])	IC50 (Acetylcholinesterase [2])	Ratio IC50 [3]	Activity [4]	viability at 24 h, 10 µM [5]	viability at 10 µM (SH-SY5Y [6])	viability at 10 µM (SH-SY5Y [7])	Activity [8]	Ki (Cholinesterase [9])	inhibition [10]	Ki (Acetylcholinesterase [11])
COc1ccc(C2=NN(C(C)=O)C(c3ccc(N4CCC(C)CC4)cc3)C2)cc1OC (stereo unspecified)	3.9 µM	77.4 µM	19.9	63.4%	95.4%	78.4%	81.1%	80.6%			
COc1ccc(C2=NN(C(C)=O)C(c3ccc(N4CCN(Cc5ccccc5)CC4)cc3)C2)cc1 (stereo unspecified)	137 µM	100 µM	0.7								
COc1ccc(C2=NN(C(C)=O)C(c3ccc(-n4cncn4)cc3)C2)cc1OC (stereo unspecified)	27.5 µM	955 µM	34.8								
CCN1CCN(c2ccc(C3CC(c4ccc(OC)c(OC)c4)=NN3C(C)=O)cc2)CC1 (stereo unspecified)	0.5 µM	47.9 µM	104	83.4%	89.2%	67.9%	87.4%		2.22 µM	Active	
COc1cc2c(cc1OC)C(=O)C(CC1CCN(Cc3ccccc3)CC1)C2 (stereo unspecified) [DONEPEZIL]						62.5%	69%				
COc1ccc(C2=NN(C(C)=O)C(c3ccc(N4CCC(Cc5ccccc5)CC4)cc3)C2)cc1OC (stereo unspecified)	2.1 µM	20.1 µM	9.8	86.4%	101%	83.5%	84.4%	82.2%			
COc1ccc(C2=NN(C(C)=O)C(c3ccc(N4CCN(c5ccccc5)CC4)cc3)C2)cc1OC (stereo unspecified)	1900 µM	295 µM	0.2								
CO[C@H]1/C=C/O[C@@]2(C)Oc3c(C)c(O)c4c(O)c(c(/C=N/N5CCN(C)CC5)c(O)c4c3C2=O)NC(=O)/C(C)=C\C=C\[C@H](C)[C@H](O)[C@@H](C)[C@@H](O)[C@@H](C)[C@H](OC(C)=O)[C@@H]1C				48.4%							
COc1ccc(C2=NN(C(C)=O)C(c3ccc(-n4cnc5ccccc54)cc3)C2)cc1OC (stereo unspecified)	254 µM	319 µM	1.2								
COc1ccc(C2=NN(C(C)=O)C(c3ccc(-n4ccnc4)cc3)C2)cc1OC (stereo unspecified)	32.7 µM	206 µM	6.3								
COc1ccc(C2=NN(C(C)=O)C(c3ccc(N4CCN(Cc5ccccc5)CC4)cc3)C2)cc1OC (stereo unspecified)	0.5 µM	62.8 µM	128	89.8%	93.3%	69.3%	87%				
CCN1CCN(c2ccc(C3CC(c4ccc(OC)cc4)=NN3C(C)=O)cc2)CC1 (stereo unspecified)	217 µM	221 µM	1								
COc1ccc(C2=NN(C(C)=O)C(c3ccc(N4CCN(C)CC4)cc3)C2)cc1OC (stereo unspecified)	6 µM	6.5 µM	1.1	72.6%	93.3%	95.6%	93.6%				0.63 µM
